Series [1] addresses SV2A. Conditions: [^3H]UCB-J competitive binding, rat whole brain; cited from earlier work.
The target of series [2] is SV2A. The conditions noted are these: rat brain homogenate; cited from earlier work.
Series [3] addresses T1, SV2A (Mus musculus, UniProt Q9JIS5). The series is classed as binding.
Series [4] deals with T1, SV2A. Description: Dynamic small animal PET imaging of mouse brain with [^18F]SynVesT-1. The series is classed as in vivo. A digest of the protocol:
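Female WT (C57BL/6J) and APP/PS1 mice, 88 ± 4 weeks, n = 3 each, under 1.5–2.5% isoflurane on a heating pad. Radiotracer given as an i.v. lateral tail-vein bolus (10.28 ± 3.74 MBq in 0.1 mL). Baseline emission data acquired 0–90 min p.i. on small-animal PET/CT. OSEM3D/MAP reconstruction with decay, attenuation, scatter, normalization and randoms corrections. Images co-registered to mouse brain atlas space for regional time-activity curves.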

In series [5] the target is T1, SV2A. It is filed as binding. The essentials: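 Mouse brain homogenate in 50 mM Tris-HCl with 2 mM MgCl2, pH 7.4, at 0.01 mg protein per well. Unlabelled ligand added from standard solutions of 0.1–50,000 nM, plus radioligand (~0.074 MBq, 2.3 nM). Shaken at 37 °C for 30 min, filters washed twice with buffer, then gamma counted. Binding expressed as pmol/mg protein. Nonspecific binding defined with 0.05 mM unlabelled ligand. Specific binding plotted against log total (hot + cold) ligand concentration.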
The source holds these as a separate data set.

In series [6] the test system is SV2A binding in the hippocampus. The conditions noted are these: APP/PS1 mice vs WT, [^11C]UCB-J PET; cited from earlier work.
Setting [7] is: rodent brain, from time-activity curves.

Here are results for 5 molecules from PMC8105262 (Molecular imaging and biology, 2020).

The structures appear in SMILES notation. Where two headings read alike, the source gives them in different places.

T1 sequence (Q9JIS5 whole entry): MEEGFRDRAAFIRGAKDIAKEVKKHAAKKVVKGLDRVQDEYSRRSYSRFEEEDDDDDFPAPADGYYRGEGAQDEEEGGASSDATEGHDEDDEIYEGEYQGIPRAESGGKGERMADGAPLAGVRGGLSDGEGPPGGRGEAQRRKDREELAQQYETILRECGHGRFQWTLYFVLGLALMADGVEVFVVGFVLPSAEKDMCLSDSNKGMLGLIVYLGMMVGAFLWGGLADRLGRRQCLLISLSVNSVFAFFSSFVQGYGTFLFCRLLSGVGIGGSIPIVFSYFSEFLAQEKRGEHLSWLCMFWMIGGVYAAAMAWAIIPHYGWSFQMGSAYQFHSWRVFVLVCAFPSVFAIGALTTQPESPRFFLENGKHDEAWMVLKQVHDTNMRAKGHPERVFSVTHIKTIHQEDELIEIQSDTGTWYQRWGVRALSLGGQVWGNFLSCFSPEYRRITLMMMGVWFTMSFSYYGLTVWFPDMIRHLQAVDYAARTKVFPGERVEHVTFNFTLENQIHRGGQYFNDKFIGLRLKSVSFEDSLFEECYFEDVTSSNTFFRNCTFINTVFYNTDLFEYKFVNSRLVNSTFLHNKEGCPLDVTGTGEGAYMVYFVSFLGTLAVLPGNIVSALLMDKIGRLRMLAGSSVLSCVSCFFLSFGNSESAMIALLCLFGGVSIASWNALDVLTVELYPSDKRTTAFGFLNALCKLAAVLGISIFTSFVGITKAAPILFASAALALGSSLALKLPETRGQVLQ

For `Cc1cnccc1CN1C[C@@H](c2cc(F)cc(F)c2)CC1=O` [SynVesT-1], the Ki at SV2A [1] was 2.2 nM.
In the case of `Cc1cnccc1CN1C[C@@H](c2cc(F)c(F)c(F)c2)CC1=O` [UCB-J], the equilibrium dissociation constant (Kd) on SV2A [2] was 2.6 ± 0.25 nM.
As for `Cc1cnccc1CN1C[C@@H](c2cc(F)cc([18F])c2)CC1=O` [[^18F]SynVesT-1, (R)-4-(3-Fluoro-5-(fluoro-^18F)phenyl)-1-((3-methylpyridin-4-yl)methyl)pyrrolidin-2-one], the Bmax at SV2A [3] (WT mouse brain sections) was 1.8 ± 0.1 pmol/mg of brain tissue; on SV2A [3] (WT mouse brain sections, assuming 10% of brain tissue is protein) it was 18 ± 1 pmol/mg protein; at SV2A [5] (mouse brain homogenate), 4.54 pmol/mg protein. Besides, at SV2A [3] (mouse brain sections), the “Radioligand concentration at which total binding appeared to saturate” value was “above 25 nM”. In addition, on SV2A [4] (WT and APP/PS1 mice, i.v. bolus, 0–90 min scan), the “Time of peak of brain time-activity curves” value is listed as ≤ 20 min p.i. The BBB penetration result at SV2A [4] (setting [7]) is on record as “efficient BBB penetration”. In addition, the “Binding kinetics in brain” value at SV2A [4] (setting [7]) is “reversible binding kinetics”. Further, the “Bmax (range over homologous competitive and autoradiographic saturation assays)” value on SV2A [5] (rodent brain tissue) was 4.5–18 pmol/mg protein.
On to `Cc1cnccc1CN1C[C@@H](c2cc(F)cc(F)c2)CC1=O` [[^18F]SynVesT-1, (R)-4-(3-Fluoro-5-(fluoro-^18F)phenyl)-1-((3-methylpyridin-4-yl)methyl)pyrrolidin-2-one], for which the Kd is 9.8 ± 1.7 nM at SV2A [3] (WT mouse brain sections, nonspecific binding with 1 mM levetiracetam) and 19.6 ± 1.38 nM on SV2A [5] (mouse brain homogenate, 37 °C, 30 min, Kd=Ki=IC50−[radioligand]).
As to `CN1CCN(CCOc2cc(OC3CCOCC3)c3c(Nc4c(Cl)ccc5c4OCO5)ncnc3c2)CC1` [saracatinib], the “Effect of treatment on decreased hippocampal SV2A binding” value in series [6] is “restored to the same level as the WT mice”.

Usually Ki stands for a measure of affinity in units of concentration, obtained from inhibition or displacement. The Kd is the constant that tells how readily two partners part at equilibrium.
